Reference: ChEMBL document CHEMBL1144713, “New selective inhibitors of steroid 11beta-hydroxylation in the adrenal cortex. Synthesis and structure-activity relationship of potent etomidate analogues” (J Med Chem, 2008)

What was measured:
[1] = (§1) Displacement of [131I]IMTO from CYP450c 11 in Wistar rat adrenal membrane; format: cell membranes
Method in brief: (§2)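 Crude membranes from whole adrenals of adult male Wistar rats, homogenized in 10 mM K2HPO4/10 mM HEPES pH 7.1 and washed; 0.06–0.1 mg original tissue per vial. Competitors at 0.1 nM–300 µM with 2 nM 131I-IMTO (carrier added) in buffer containing 150 mM NaCl, 23 °C, 20–30 min. Filtration, γ counting. Nonspecific binding with 10 µM ETO. IC50 and Hill coefficient from curve fit, mean ± SD.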

[2] = Inhibition on cortisol secretion in human NCI-H295 cells after 48 hrs; format: functional, cell-based; details: for IC50: Homo sapiens, NCI-H295, 48 h
Method in brief: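 NCI-h295 adrenocortical cells grown in RPMI 1640 with insulin, transferrin, selenium and 5% FCS. Compounds at 10 nM–100 µM added to 1 million cells/mL for 48 h, in triplicate. Supernatant cortisol measured by RIA and expressed as percent of control, with control from six uninhibited determinations. IC50 derived from these percentages.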

Rattus norvegicus = species: Rattus norvegicus; assay: as §1; format: cell membranes; method in brief: as §2

| SMILES | IC50 [1] [nM] | logIC50 [2] | IC50 [2] [nM] | logIC50 (Rattus norvegicus) |
| --- | --- | --- | --- | --- |
| C[C@H](c1ccccc1)n1cncc1C(=O)O | 123000 | – | – | – |
| COC(=O)c1cncn1[C@H](C)c1ccc(Br)cc1 | 8.95 | – | – | – |
| CC(=O)c1cncn1[C@H](C)c1ccccc1 | 59.8 | 1.96 | 59 | 1.78 |
| CCOC(=O)c1cncn1[C@H](C)c1ccccc1 [ETOMIDATE] | 1.08 | 0.66 | 4.57 | 0.033 |
| CON(C)C(=O)c1cncn1[C@H](C)c1ccccc1 | 14 | 1.45 | 19.5 | 1.18 |
| COC(=O)c1cncn1[C@H](C)c1cccc(I)c1 | 4.44 | – | – | – |
| COC(=O)c1cncn1Cc1ccccc1 | 28.8 | 1.51 | 32.1 | 1.46 |
| COC(=O)c1cncn1[C@@H]1CCc2ccccc21 | 3.26 | – | – | – |
| COC(=O)c1cncn1[C@H](C)c1cccnc1 | 20.7 | 1.72 | 52.2 | 1.32 |
| CCCOC(=O)c1cncn1[C@H](C)c1ccccc1 | 2.89 | – | – | – |
| COC(=O)c1cncn1[C@H](C)c1ccc(CO)cc1 | 3.29 | – | – | – |
| COC(=O)c1cncn1[C@H](C)c1ccccc1 | 3.69 | 1.14 | 13.9 | 0.57 |
| COC(=O)c1cncn1Cc1cccnc1 | 870 | – | – | – |
| COC(=O)c1cncn1[C@@H](C)c1ccccc1 | 492 | 2.77 | 593 | 2.69 |
| COC(=O)c1cncn1[C@H](C)c1ccc(I)cc1 [IODOMETOMIDATE I-123, R-] | 8.98 | 0.84 | 6.95 | 0.954 |
| CCOC(=O)c1cncn1[C@H](C)c1ccc(I)cc1 | 4.37 | – | – | – |
| C[C@H](c1ccccc1)n1cncc1C(=O)OCCF | 2.89 | 1.11 | 8.92 | 0.46 |
| CC[C@H](c1ccccc1)n1cncc1C(=O)OC | 6.23 | – | – | – |
| COC(=O)c1cncn1[C@H](C)c1ccc(C)cc1 | 3.58 | – | – | – |
| CNC(=O)c1cncn1[C@H](C)c1ccccc1 | 215 | 2.21 | 135 | 2.33 |
| CC(C)OC(=O)c1cncn1[C@H](C)c1ccccc1 | 1.42 | – | – | – |
